Only some compounds are listed: those with a hit (about 1.5% of all), similar ones and a draw of the others.
APJ antag: antagonists of human apelin receptor APJ, primary screen, CHO-K1 cells, beta-arrestin complementation, luminescence | inhibition, % at 20 µM | P35414 | 330,000 tested, 0.32% active;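 active = inhibition above about 40% at 20 µM, limit read from the data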;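 note: cells challenged with 10 nM apelin-13 agonist together with compound; plate controls were apelin-13 plus DMSO wells for no effect and DMSO wells lacking apelin-13 for full effect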
CCR6 antag: CCR6 receptor antagonists, primary screen, cell-based, CHO-K1, luminescence, beta-arrestin, uHTS; C-C chemokine receptor type 6 (Homo sapiens), P51684; 340,000 tested, 0.49% active; CHO-K1 CCR6 PathHunter beta-arrestin, CCL20-stimulated; AID 493098, 2011; inhibition, % at 20 µM;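 active = compounds whose inhibition of the agonist-driven luminescence signal at 20 µM reaches about 50%, limit read from the data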;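 note: cells stimulated with CCL20 at 14 nM final; plate controls were DMSO with CCL20 for no effect and DMSO without agonist for full effect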
Target sequence (P51684 whole entry, looked up): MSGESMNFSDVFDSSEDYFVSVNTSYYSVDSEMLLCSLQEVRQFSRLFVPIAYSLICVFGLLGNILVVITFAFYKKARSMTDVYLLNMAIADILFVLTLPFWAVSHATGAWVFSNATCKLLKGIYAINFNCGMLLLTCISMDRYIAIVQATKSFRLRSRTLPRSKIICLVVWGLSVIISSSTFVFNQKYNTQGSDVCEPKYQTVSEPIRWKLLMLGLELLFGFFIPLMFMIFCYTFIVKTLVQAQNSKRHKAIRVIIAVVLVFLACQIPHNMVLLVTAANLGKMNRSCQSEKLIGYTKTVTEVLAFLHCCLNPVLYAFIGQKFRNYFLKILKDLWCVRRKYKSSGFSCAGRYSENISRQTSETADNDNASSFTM
APJ agonist: agonists of human apelin receptor APJ, primary screen, CHO-K1 cells, PathHunter beta-arrestin, luminescence. P35414. 0% DMSO wells, 100% apelin. activation, % at 20 µM. 330,000 tested, 0.11% active. AID 2520, 2010;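 active = activation more than six SD over the plate average, tested at 20 µM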;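 note: 0% = DMSO alone and 100% = apelin-13 at 10 nM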
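assay system = CHO-K1 APJ beta-arrestin complementation cell line | input = cell density 1000 per well | dosing = compound 20 µM once, DMSO 1% | timing = compound 90 min 25 °C, reagent 1 h | measured by = luminescence from split beta-galactosidase complementation, Galacton Star/Emerald II substrate | read-out basis = APJ agonist activity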
CXCR6 inh: CXCR6 receptor inhibitors, primary screen, cell-based, beta-arrestin, luminescence, CHO-K1 PathHunter, 1536-well | AID 602244, 2012 | C-X-C chemokine receptor type 6 (Homo sapiens), O00574 | inhibition, % at 20 µM | 360,000 tested, 0.36% active; in the data active = inhibition above about 34%, passing the limit was not always enough;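 note: antagonist mode with CXCL16 agonist at 10 nM final; 0% = 10 nM CXCL16 with DMSO and 100% = unstimulated wells without agonist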
EBI2 antag: EBI2 receptor antagonists, beta-arrestin recruitment, primary screen, cell-based, luminescence, 7a,25-OHC stimulation, uHTS; G-protein coupled receptor 183 (Homo sapiens), P32249; 7a,25-OHC stimulated; inhibition, % at 5 µM; 360,000 tested, 0.81% active; AID 651636, 2012; in the data active = inhibition above about 38%;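 note: enzyme fragment complementation signal reports receptor beta-arrestin coupling in cells; 0% = agonist plus DMSO wells and 100% = wells without agonist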
EBI2 antag conf: EBI2 antagonist hit retest, beta-arrestin, confirmation, cell-based, single concentration, luminescence, 7a,25-OHC stimulation. AID 651997, 2013. 7a,25-OHC antagonism. 2,400 tested, 29% active. shares compounds with EBI2 antag. inhibition, % at 5 µM;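 active = inhibition of at least 50%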
EBI2 ag: EBI2 agonist activity of antagonist hits, confirmation, counter-screen for EBI2 antagonist project, cell-based, single concentration, agonist mode, luminescence. activation, % at 5 µM. 2,400 tested, under 10 active. EBI2-expressing cells, 60 min; 0% vehicle, 100% 7α,25-dihydroxycholesterol control. shares compounds with EBI2 antag;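 active = activation of at least 50%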
bGal cs: E. coli beta-galactosidase enzyme inhibition, confirmation, counter-screen for EBI2 antagonist project, biochemical, luminescence, single concentration | purified beta-galactosidase, luminescent Galacton Star, 15 min | shares compounds with EBI2 antag | 2,400 tested, 1% active | inhibition, % at 5 µM | AID 652176, 2013;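 active = replicate-average signal at least 3 plate SD below neutral wells, shown as high inhibition, flagging enzyme-inhibiting false positives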;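 note: 0% = DMSO wells with enzyme and 100% = wells lacking enzyme; higher means stronger loss of beta-gal luminescence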
An asterisk follows results filed as active.

For Cc1cccc(NS(=O)(=O)c2ccc3[nH]c(=O)cc(C(=O)OC(C)C(=O)Nc4ccc([N+](=O)[O-])cc4)c3c2)c1 (stereo unspecified) the results were APJ antag 18, CCR6 antag 26, APJ agonist 0, CXCR6 inh 1, EBI2 antag 47*, EBI2 antag conf 38, EBI2 ag -1 and bGal cs 9.
`CN(C)c1ccc(S(=O)(=O)N2CCCCC2)cc1NC(=O)CCNC(=O)c1ccco1` gave APJ antag 2, CCR6 antag -1, APJ agonist 0, CXCR6 inh -4 and EBI2 antag -10.
For COCCCn1c(SCC(=O)O)nc2cc(OC)c(OC)cc2c1=N the results were APJ antag 0, CCR6 antag 9, APJ agonist -3, CXCR6 inh 0 and EBI2 antag -5.
CCCCCNC(=O)CCCCn1c(=O)[nH]c2cc(OCC)c(OCC)cc2c1=O was read as APJ antag 5, CCR6 antag 5, APJ agonist 2, CXCR6 inh -3 and EBI2 antag -5.
CN(CC(=O)Nc1ccc(Cl)c(C(F)(F)F)c1)C(=O)C1CCN(C(=O)c2ccc(Cl)cc2)CC1 was read as CCR6 antag -2, CXCR6 inh -13, EBI2 antag 56*, EBI2 antag conf 39, EBI2 ag -1 and bGal cs -20.
COC(=O)c1ccccc1NC(=O)NC1CCCCC1 was read as APJ antag -3, CCR6 antag 10, APJ agonist 2, CXCR6 inh 5 and EBI2 antag -7.
Screening Cc1cc(N2CCN(c3nc(-c4ccccc4)cs3)CC2)c2ccccc2n1 returned APJ antag 5, CCR6 antag 7, APJ agonist -2, CXCR6 inh 8, EBI2 antag 55*, EBI2 antag conf 33, EBI2 ag 1 and bGal cs 5.
Screening O=C(c1ccc(Cl)cc1)N1CCN(c2ccc(F)cc2)CC1 returned APJ antag -1, CCR6 antag -4, APJ agonist 3, CXCR6 inh 7, EBI2 antag 51*, EBI2 antag conf 41, EBI2 ag 0 and bGal cs 3.
Screening Cc1ccc2nc(-c3cccnc3)cc(C(=O)Nc3ccccc3[N+](=O)[O-])c2c1 returned APJ antag -31, CCR6 antag 7, APJ agonist 21, CXCR6 inh 1, EBI2 antag 48*, EBI2 antag conf 61*, EBI2 ag 1 and bGal cs 5.
`Cc1nn(-c2ccc(C(=O)N3CCN(S(=O)(=O)c4ccccc4C(F)(F)F)CC3)cc2)c(C)c1Cl` gave APJ antag -42, CCR6 antag 11, APJ agonist 0, CXCR6 inh -4, EBI2 antag 47*, EBI2 antag conf 36, EBI2 ag 0 and bGal cs 5.
Screening CCNC(=O)C1(C)CCN(C(=O)c2cccnc2SC)C1 (stereo unspecified) returned CXCR6 inh -3 and EBI2 antag -10.
`Cc1ccc(C2CC(c3ccc(Cl)cc3)=NNC2=O)cc1` (stereo unspecified) gave APJ antag 7, CCR6 antag -9, APJ agonist -1, CXCR6 inh 0, EBI2 antag 50*, EBI2 antag conf 44, EBI2 ag 0 and bGal cs 8.

Bioassay records (PubChem BioAssay)
